Measured values: publication PMC7359852 (ACS Infectious Diseases, 2020)
Where two headings read alike, the source gives them in different places.

What was measured:
S. mansoni [1] = conditions: cited from earlier work
S. mansoni [2] = conditions: cited from earlier work; remark: listed apart in the source
adult S. mansoni [3] = assay: Viability of adult S. mansoni worms in vitro, microscopic viability score; format: cell-based, Schistosoma mansoni; conditions: for IC50: Table 1, adult worms after 72 h; for adult (%) 0.1 μM: Table 1, 0.1 μM; for adult (%) 0.1 μM / adult (%) 1 μM: effect on adult worms after 72 h; for adult (%) 1 μM: Table 1, 1 μM
Summary of the method: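 Adult worms were picked from the hepatic portal and mesenteric veins of mice infected 49 days earlier with 100 cercariae. They were washed in PBS pH 7.4 and held in RPMI 1640 with 5% heat-inactivated FCS and antibiotics at 37 °C, 5% CO2. Worms were exposed to test compound for 72 h, with medium plus 1% DMSO as control. Motility, viability and morphology were scored daily by microscopy at 80×. IC50 used a 3-fold dilution series starting at 1 μM and was computed from the scores.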

adult S. mansoni [4] = conditions: read-out: IC50 against adult S. mansoni; cited from earlier work
S. mansoni NTS = conditions: read-out: IC50 against NTS; cited from earlier work
S. mansoni [5] = assay: In vivo study in mice harboring a chronic S. mansoni infection; conditions: single oral dose 10 mg/kg
Summary of the method: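 Female NMRI mice (3 weeks old, ca. 20–22 g) were infected subcutaneously with about 100 S. mansoni cercariae. At day 49 post-infection (adult infection), groups of four received a single oral 10 mg/kg dose of test compound; untreated mice served as controls. Mice were euthanised with CO2 21 days after treatment. Worms were picked, sexed and counted, and worm burden reduction was calculated.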

SMILES	IC50 (adult S. mansoni [3]; Schistosoma mansoni, 72 h)	adult (%) 0.1 μM (adult S. mansoni [3])	adult (%) 1 μM (adult S. mansoni [3])	IC50 (adult S. mansoni [3])	also measured
CC(=O)S[C@@H]1CC2=CC(=O)CC[C@]2(C)[C@H]2CC[C@@]3(C)[C@@H](CC[C@@]34CCC(=O)O4)[C@H]12 [spironolactone]	–	–	–	–	in vivo activity (S. mansoni [1]): moderate; in vitro activity against S. mansoni (S. mansoni [2]): 7.2 µM
C[C@@H]1C[C@H](O)[C@]2(O)O[C@@H]3C[C@@]4(C=O)[C@@H](CC[C@@H]5[C@@H]4CC[C@]4(C)[C@@H](C6=CC(=O)OC6)CC[C@]54O)C[C@H]3O[C@@H]2O1 [5a, Calotropin]	371 nM	22.9%	97%	–	–
C[C@@H]1C[C@H](O)[C@]2(O)O[C@@H]3C[C@@]4(C)[C@@H](CC[C@@H]5[C@@H]4CC[C@]4(C)[C@@H](C6=CC(=O)OC6)CC[C@]54O)C[C@H]3O[C@@H]2O1 [5f, Gomphoside]	–	24.4%	94%	196 nM	–
C[C@@H]1C[C@@]2(NCCS2)[C@]2(O)O[C@@H]3C[C@@]4(C=O)[C@@H](CC[C@@H]5[C@@H]4CC[C@]4(C)[C@@H](C6=CC(=O)OC6)CC[C@]54O)C[C@H]3O[C@@H]2O1 [5aa, Voruscharin]	–	31.3%	98%	137 nM	–
O=C(C1CCCCC1)N1CC(=O)N2CCc3ccccc3C2C1 (centres unmarked) [praziquantel]	–	–	–	–	IC50 (adult S. mansoni [4]): 100 nM; IC50 (S. mansoni NTS): 2200 nM
C[C@@H]1C[C@@]2(N=CCS2)[C@]2(O)O[C@@H]3C[C@@]4(C=O)[C@@H](CC[C@@H]5[C@@H]4CC[C@]4(C)[C@@H](C6=CC(=O)OC6)CC[C@]54O)C[C@H]3O[C@@H]2O1 [5z, Uscharin]	76 nM	51%	100%	–	mean number of worms, MV (S. mansoni [5]): 27.7 ± 6.5; mean number of worms, females (S. mansoni [5]): 13.0 ± 4.6; mean number of worms, liver, alive (S. mansoni [5]): 0.7 ± 1.1; mean number of worms, liver, dead (S. mansoni [5]): 0 ± 0; mean number of worms, males (S. mansoni [5]): 15.3 ± 3.2; mean number of worms, total (S. mansoni [5]): 28.3 ± 7.5; total WBR (worm burden reduction) (S. mansoni [5]; chronic infection): 0%
